How the values were obtained:
[1] = system: Bifidobacterium pseudolongum; assay: Antimicrobial activity against 60 min 1 M HCl-stressed Bifidobacterium pseudolongum ATCC 25562 after 18 hrs; format: functional
Summary of the method: (§1)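 Mid-log MRS culture pelleted and resuspended in MRS broth brought to pH 2.0 with 1 M HCl, held anaerobically at 37°C for 60 min, then subcultured in MRS (pH 6.5) for 24 h anaerobically before MIC testing by broth microdilution (as for unstressed cells). Table footnote gives 18 h anaerobic regrowth after the stress. MIC is the median of four repetitions.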

Bifidobacterium breve [2] = assay: Antimicrobial activity against 90 mins hydrogen peroxide-stressed Bifidobacterium breve R0070 after 18 hrs; format: functional
Summary of the method: (§2)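 Stress applied for 90 min at 37°C under anaerobic conditions, using MRS (initial pH 6.5) containing H2O2 at each strain's own inhibitory concentration. The H2O2 level was set beforehand by microplate tolerance testing. Challenged cells were regrown in MRS for 24 h (footnote: 18 h) before MIC testing by broth microdilution. Median of four repetitions.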

Bifidobacterium bifidum [3] = assay: Antimicrobial activity against 60 min 1 M HCl-stressed Bifidobacterium bifidum BB12 after 18 hrs; format: functional; summary of the method: as §1
Bifidobacterium longum [4] = assay: Antimicrobial activity against 90 mins oxgall-stressed Bifidobacterium longum R0175 after 18 hrs; format: functional
Summary of the method: (§3)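 Cells pelleted from mid-log MRS culture and resuspended in MRS (initial pH 6.5) with 0.3% (wt/vol) oxgall for 90 min anaerobically at 37°C. They were then regrown in MRS pH 6.5 for 24 h (footnote: 18 h) anaerobically and tested for MIC by the same broth microdilution assay. Median of four repetitions.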

Bifidobacterium longum [5] = assay: Antimicrobial activity against 90 mins oxgall-stressed Bifidobacterium longum ATCC 15707 after 18 hrs; format: functional; summary of the method: as §3
Bifidobacterium longum [6] = assay: Antimicrobial activity against Bifidobacterium longum ATCC 15707; format: functional
Summary of the method: (§4)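 Broth microdilution in MRS plus 0.05% L-cysteine-HCl. Mid-log culture adjusted to OD650 0.1, giving about 2.5 × 10^4 to 5.0 × 10^4 CFU/well, then added to twofold serial dilutions of agent. Plates incubated anaerobically at 37°C for 18 h and read at OD650. MIC is the lowest concentration matching the uninoculated blank OD, taken as the median of four repeats.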

Bifidobacterium bifidum [7] = assay: Antimicrobial activity against Bifidobacterium bifidum ATCC 15696; format: functional; summary of the method: as §4
Bifidobacterium longum [8] = assay: Antimicrobial activity against 60 min 1 M HCl-stressed Bifidobacterium longum P/N 601377 after 18 hrs; format: functional; summary of the method: as §1
[9] = system: Bifidobacterium thermophilum; assay: Antimicrobial activity against 90 mins oxgall-stressed Bifidobacterium thermophilum ATCC 25866 after 18 hrs; format: functional; summary of the method: as §3
Bifidobacterium bifidum [10] = assay: Antimicrobial activity against 90 mins oxgall-stressed Bifidobacterium bifidum ATCC 15696 after 18 hrs; format: functional; summary of the method: as §3
Bifidobacterium animalis [11] = assay: Antimicrobial activity against 90 mins hydrogen peroxide-stressed Bifidobacterium animalis ATCC 27536 after 18 hrs; format: functional; summary of the method: as §2
Bifidobacterium longum [12] = assay: Antimicrobial activity against Bifidobacterium longum P/N 601377; format: functional; summary of the method: as §4
[13] = Antimicrobial activity against 90 mins oxgall-stressed Bifidobacterium infantis ATCC 15697 after 18 hrs; format: functional, Bifidobacterium longum subsp. infantis; details: Bifidobacterium longum; summary of the method: as §3
Bifidobacterium bifidum [14] = assay: Antimicrobial activity against 90 mins hydrogen peroxide-stressed Bifidobacterium bifidum R0071 after 18 hrs; format: functional; summary of the method: as §2
Bifidobacterium breve [15] = assay: Antimicrobial activity against 90 mins oxgall-stressed Bifidobacterium breve ATCC 15700 after 18 hrs; format: functional; summary of the method: as §3
Bifidobacterium longum [16] = assay: Antimicrobial activity against 90 mins oxgall-stressed Bifidobacterium longum P/N 601377 after 18 hrs; format: functional; summary of the method: as §3
[17] = system: Bifidobacterium thermophilum; assay: Antimicrobial activity against 90 mins hydrogen peroxide-stressed Bifidobacterium thermophilum ATCC 25866 after 18 hrs; format: functional; summary of the method: as §2
Bifidobacterium longum [18] = assay: Antimicrobial activity against Bifidobacterium longum ATCC 15708; format: functional; summary of the method: as §4
[19] = Antimicrobial activity against Bifidobacterium infantis ATCC 15697; format: functional, Bifidobacterium longum subsp. infantis; details: Bifidobacterium longum; summary of the method: as §4
Bifidobacterium breve [20] = assay: Antimicrobial activity against 90 mins oxgall-stressed Bifidobacterium breve R0070 after 18 hrs; format: functional; summary of the method: as §3
[21] = system: Bifidobacterium pseudolongum; assay: Antimicrobial activity against 90 mins oxgall-stressed Bifidobacterium pseudolongum ATCC 25562 after 18 hrs; format: functional; summary of the method: as §3
Bifidobacterium breve [22] = assay: Antimicrobial activity against 60 min 1 M HCl-stressed Bifidobacterium breve R0070 after 18 hrs; format: functional; summary of the method: as §1
Bifidobacterium breve [23] = assay: Antimicrobial activity against 90 mins hydrogen peroxide-stressed Bifidobacterium breve ATCC 15700 after 18 hrs; format: functional; summary of the method: as §2
[24] = system: Bifidobacterium thermophilum; assay: Antimicrobial activity against 60 min 1 M HCl-stressed Bifidobacterium thermophilum ATCC 25866 after 18 hrs; format: functional; summary of the method: as §1
Bifidobacterium bifidum [25] = assay: Antimicrobial activity against Bifidobacterium bifidum BB12; format: functional; summary of the method: as §4
Bifidobacterium breve [26] = assay: Antimicrobial activity against 60 min 1 M HCl-stressed Bifidobacterium breve ATCC 15700 after 18 hrs; format: functional; summary of the method: as §1
Bifidobacterium bifidum [27] = assay: Antimicrobial activity against 60 min 1 M HCl-stressed Bifidobacterium bifidum R0071 after 18 hrs; format: functional; summary of the method: as §1
[28] = system: Bifidobacterium pseudolongum; assay: Antimicrobial activity against Bifidobacterium pseudolongum ATCC 25562; format: functional; summary of the method: as §4
Bifidobacterium breve [29] = assay: Antimicrobial activity against Bifidobacterium breve R0070; format: functional; summary of the method: as §4
Bifidobacterium longum [30] = assay: Antimicrobial activity against 60 min 1 M HCl-stressed Bifidobacterium longum ATCC 15707 after 18 hrs; format: functional; summary of the method: as §1
Bifidobacterium breve [31] = assay: Antimicrobial activity against Bifidobacterium breve ATCC 15700; format: functional; summary of the method: as §4
Bifidobacterium longum [32] = assay: Antimicrobial activity against 90 mins hydrogen peroxide-stressed Bifidobacterium longum ATCC 15708 after 18 hrs; format: functional; summary of the method: as §2
Bifidobacterium bifidum [33] = assay: Antimicrobial activity against 90 mins oxgall-stressed Bifidobacterium bifidum R0071 after 18 hrs; format: functional; summary of the method: as §3
Bifidobacterium animalis [34] = assay: Antimicrobial activity against 60 min 1 M HCl-stressed Bifidobacterium animalis ATCC 27536 after 18 hrs; format: functional; summary of the method: as §1
Bifidobacterium animalis [35] = assay: Antimicrobial activity against Bifidobacterium animalis ATCC 27536; format: functional; summary of the method: as §4
Bifidobacterium bifidum [36] = assay: Antimicrobial activity against Bifidobacterium bifidum R0071; format: functional; summary of the method: as §4
Bifidobacterium bifidum [37] = assay: Antimicrobial activity against 90 mins oxgall-stressed Bifidobacterium bifidum BB12 after 18 hrs; format: functional; summary of the method: as §3
[38] = Antimicrobial activity against 60 min 1 M HCl-stressed Bifidobacterium infantis ATCC 15697 after 18 hrs; format: functional, Bifidobacterium longum subsp. infantis; details: Bifidobacterium longum; summary of the method: as §1
Bifidobacterium longum [39] = assay: Antimicrobial activity against Bifidobacterium longum R0175; format: functional; summary of the method: as §4
Bifidobacterium longum [40] = assay: Antimicrobial activity against 90 mins oxgall-stressed Bifidobacterium longum ATCC 15708 after 18 hrs; format: functional; summary of the method: as §3
Bifidobacterium longum [41] = assay: Antimicrobial activity against 90 mins hydrogen peroxide-stressed Bifidobacterium longum ATCC 15707 after 18 hrs; format: functional; summary of the method: as §2
Bifidobacterium longum [42] = assay: Antimicrobial activity against 90 mins hydrogen peroxide-stressed Bifidobacterium longum R0175 after 18 hrs; format: functional; summary of the method: as §2
Bifidobacterium longum [43] = assay: Antimicrobial activity against 60 min 1 M HCl-stressed Bifidobacterium longum R0175 after 18 hrs; format: functional; summary of the method: as §1
Bifidobacterium bifidum [44] = assay: Antimicrobial activity against 90 mins hydrogen peroxide-stressed Bifidobacterium bifidum BB12 after 18 hrs; format: functional; summary of the method: as §2
Bifidobacterium longum [45] = assay: Antimicrobial activity against 90 mins hydrogen peroxide-stressed Bifidobacterium longum P/N 601377 after 18 hrs; format: functional; summary of the method: as §2
[46] = system: Bifidobacterium thermophilum; assay: Antimicrobial activity against Bifidobacterium thermophilum ATCC 25866; format: functional; summary of the method: as §4
Bifidobacterium animalis [47] = assay: Antimicrobial activity against 90 mins oxgall-stressed Bifidobacterium animalis ATCC 27536 after 18 hrs; format: functional; summary of the method: as §3

Measured: MIC

CC[C@H]1OC(=O)[C@H](C)[C@@H](O[C@H]2C[C@@](C)(OC)[C@@H](O)[C@H](C)O2)[C@H](C)[C@@H](O[C@@H]2O[C@H](C)C[C@H](N(C)C)[C@H]2O)[C@](C)(O)C[C@@H](C)C(=O)[C@H](C)[C@@H](O)[C@]1(C)O [ERYTHROMYCIN]
7.8 µg/mL: Bifidobacterium bifidum [7]
1.95 µg/mL: Bifidobacterium breve [31]
15.6 µg/mL: [19] | Bifidobacterium bifidum [25]
3.9 µg/mL: [1] | Bifidobacterium bifidum [3] | Bifidobacterium longum [5] | [9] | Bifidobacterium bifidum [10] | [13] | Bifidobacterium longum [16] | Bifidobacterium longum [18] | [21] | Bifidobacterium breve [26] | [28] | Bifidobacterium bifidum [33] | Bifidobacterium animalis [35] | Bifidobacterium bifidum [37] | [38]
500 µg/mL: Bifidobacterium bifidum [14]
1.9 µg/mL: Bifidobacterium longum [4] | Bifidobacterium animalis [34] | Bifidobacterium bifidum [36] | Bifidobacterium longum [40] | Bifidobacterium longum [45] | Bifidobacterium animalis [47]
0.98 µg/mL: all other assays above

— ChEMBL document CHEMBL1142148, “Antibiotic susceptibility profile of bifidobacteria as affected by oxgall, acid, and hydrogen peroxide stress” (2007)
